Hits are enriched below; roughly 3.8% of the tested compounds scored in any of these assays.
KCNQ1 act = potentiators or activators of KCNQ1 channel, primary screen, cell-based, thallium flux, high-throughput; CHO-K1 KCNQ1, thallium flux FluxOR fluorescence; stronger effect = higher value; Potassium voltage-gated channel subfamily KQT member 1 (Homo sapiens), P51787; 0.35% of 310,000 active; B-score at 10 µM;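 active = fluorescence ratio B-score, a plate-corrected score, at least three library SD, with initial intensity B-score within 5 SD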
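Assay system: CHO-K1 cells stably expressing KCNQ1. Medium: assay buffer for compound exposure, DMSO matched across wells. Timing: 37 °C overnight plating, 90-min dark dye load, 20-min compound pretreatment. Signal: kinetic FluxOR fluorescence, 10 s baseline plus 110 s post-stimulus.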
KCNQ1 block = inhibitors of human KCNQ1 channel, primary screen, cell-based, thallium flux, high-throughput | Potassium voltage-gated channel subfamily KQT member 1 (Homo sapiens), P51787 | CHO-K1 KCNQ1, FluxOR thallium flux fluorescence; stronger effect = higher value | B-score at 10 µM | 1.3% of 310,000 active;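 active = compounds whose thallium flux B-score, printed positive for inhibition, exceeds three library SD while starting fluorescence stays within three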;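 note: channel opened by potassium depolarization with thallium stimulus after 20 min compound exposure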
Kir21 inh = inhibitors of mouse Kir2.1 inward-rectifier potassium channel; 0.85% of 310,000 active; AID 1672, 2009; B-score at 10 µM; Inward rectifier potassium channel 2 (Mus musculus), P35561; HEK293-Kir2.1, FluxOR thallium flux fluorescence; stronger effect = lower value;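 active = fluorescence ratio B-score at or below minus 3 SD of library scores, with starting-brightness B-score within 2 SD, cut at about -4.2 in these data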;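 note: channel flux triggered by added potassium and thallium sulfate stimulus; B-score of peak minus minimum fluorescence over baseline after thallium stimulus; more negative B-score means stronger Kir2.1 block with less thallium influx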
Target sequence (P35561 whole entry, looked up): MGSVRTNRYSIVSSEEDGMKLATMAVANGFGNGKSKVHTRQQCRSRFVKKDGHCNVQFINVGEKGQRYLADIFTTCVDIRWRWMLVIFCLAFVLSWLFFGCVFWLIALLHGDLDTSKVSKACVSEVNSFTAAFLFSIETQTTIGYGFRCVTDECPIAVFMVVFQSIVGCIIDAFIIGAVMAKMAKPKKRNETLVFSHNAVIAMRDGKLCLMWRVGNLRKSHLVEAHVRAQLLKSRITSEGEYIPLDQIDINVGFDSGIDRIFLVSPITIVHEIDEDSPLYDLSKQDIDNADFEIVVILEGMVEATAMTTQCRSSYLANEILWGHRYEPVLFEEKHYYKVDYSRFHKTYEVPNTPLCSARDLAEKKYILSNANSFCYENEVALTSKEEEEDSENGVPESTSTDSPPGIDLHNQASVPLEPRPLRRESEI
hERG rescue = hERG rescue from dofetilide block, primary screen, cell-based, CHO-hERG, FluxOR thallium flux, dofetilide IC70; activation (rescue from dofetilide block), less the hit threshold, % at 10 µM; AID 1511, 2009; 0.51% of 310,000 active; dofetilide IC70 present;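 active = activation above the mean of controls blocked by dofetilide plus 5 SD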;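 note: thallium influx through hERG after potassium depolarization seen as dye fluorescence rise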
KCNK9 block = KCNK9 potassium channel inhibitors, primary screen, HEK293 cells, thallium flux. B-score at 10 µM. 1.2% of 310,000 active. FluxOR thallium flux fluorescence; stronger effect = lower value;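 active = ratio B-score over 3 SD below the library mean, with starting fluorescence within 5 SD of its mean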;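 note: negative B-score means less thallium flux so channel inhibition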
KCNK3 block = human KCNK3 channel inhibitors, primary screen, CHO cells, FluxOR thallium flux, B-score; 0.84% of 340,000 active; AID 602410, 2012; Potassium channel subfamily K member 3 (Homo sapiens), O14649; FluxOR fluorescence; stronger effect = lower value; B-score at 10 µM;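 active = B-score under library mean minus 4 SD, starting fluorescence ratio at most library mean plus 5 SD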;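 note: more negative B-score means stronger inhibition of thallium flux through KCNK3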
KCNQ1 inh valid = KCNQ1 potassium channel inhibitors, confirmation, cell-based, Tl flux, duplicate; shares compounds with KCNQ1 block; KCNQ1 cell line, FluxOR thallium flux fluorescence; inhibition, % at 10 µM; 93% of 1,600 active; AID 588353, 2011;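 active = primary screen active, with duplicate mean exceeding buffer control mean plus 3 SD of buffer wells, cut at about 28% in these data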;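 note: 0% = buffer control ratio and 100% = XE991 inhibitor control ratio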
CHO KCNQ1 ctr = thallium flux effects in parental CHO cells, counter-screen for KCNQ1 inhibitor project, cell-based, Tl flux; shares compounds with KCNQ1 block; parental CHO-K1, FluxOR thallium flux fluorescence ratio; stronger effect = lower value; zero means no signal rise above baseline; fluorescence ratio (Tl flux) at 10 µM; 21% of 1,600 active;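 active = mean of duplicate thallium-flux fluorescence ratios in parental host cells more than 5 SD below the buffer control mean, cut at about 0.38 in these data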;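 note: ratio is peak minus minimum fluorescence divided by baseline fluorescence; actives read low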
KCNQ1 ephys val = KCNQ1 channel inhibitors, confirmation, orthogonal assay, cell-based, automated electrophysiology. shares compounds with KCNQ1 block. KCNQ1-CHO cells, automated patch clamp current. calls only at 10 µM. 20% of 490 active. AID 624120, 2012;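 active = KCNQ1 current drop exceeding 3 SD of negative control wells, seen in both duplicate runs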;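 note: steady state current during a 2 s step from -80 to +40 mV; negative values mean current inhibition and positive values mean potentiation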
KCNQ2 inh = KCNQ2 channel inhibition, selectivity assay for KCNQ1 inhibitor project, cell-based. shares compounds with KCNQ1 block. 71% of 1,600 active. KCNQ2 cells, FluxOR thallium flux fluorescence. inhibition, % at 10 µM;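 active = mean percent inhibition of the KCNQ2 thallium signal more than 5 SD above the buffer-only control wells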;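 note: KCNQ2 expressed in CHO cells; 0% = buffer control wells and 100% = XE-991 inhibitor control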
KCNQ1 KCNE1 spec = KCNQ1/KCNE1 channel inhibition, selectivity assay for KCNQ1 inhibitor project, CHO-K1 cells, thallium flux, FluxOR; shares compounds with KCNQ1 block; inhibition, % at 10 µM; FluxOR thallium flux fluorescence; 77% of 1,600 active; AID 652147, 2013;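 active = mean percent inhibition of duplicate wells above the buffer-only control mean plus 3 SD of those controls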;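 note: 0% = buffer only wells and 100% = XE-991 inhibitor control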
* = called active by the depositor; i = inactive; x = no result given; + = active, no number.

SMILES | KCNQ1 act | KCNQ1 block | Kir21 inh | hERG rescue | KCNK9 block | KCNK3 block | KCNQ1 inh valid | CHO KCNQ1 ctr | KCNQ2 inh | KCNQ1 KCNE1 spec | others
c1cncc(CNc2ncnc3sccc23)c1 | i | 10* | -1 | -11 | i | i | 0 | 0.46 | i | i
O=C(NN=Cc1c(O)ccc2ccccc12)c1ccc2c(c1)OCO2 | x | x | x | x | x | i | x | x | x | x
O=C(/C=C/c1ccc(Cl)cc1)NC(=S)Nc1ccc(CN2CCOCC2)cc1 | i | i | 0.2 | -8 | i | i | x | x | x | x
Nc1ncc(Br)cc1S(=O)(=O)Nc1cc(C(F)(F)F)cc(C(F)(F)F)c1 | i | 10* | -2.9 | -11 | i | i | 108* | 0.45 | i | i
CCC(O)C1CCN(C(=O)c2cc(COc3ccc4ncccc4c3)on2)CC1 (stereo unspecified) | i | 8* | -0.3 | -15 | i | i | 58* | 0.48 | 100%* | i
CC(=O)OCCN(CCOC(C)=O)c1c(C)[nH]c(=O)[nH]c1=O | i | i | -0.03 | -3 | i | i | x | x | x | x
CN1/C(=C/C=C(C#N)C#N)C(C)(C)c2ccccc21 | i | 25* | -0.03 | -44 | i | i | + | 0.12* | i | i
O=C(/C(=N\Nc1ccc(Br)cc1)Sc1nnnn1-c1ccccc1)c1ccccc1 | i | i | 0.16 | -7 | i | i | x | x | x | x
O=C(CN1C2=NCCN2c2ccccc21)C12CC3CC(CC(C3)C1)C2 | i | 11* | 0.59 | -9 | i | i | 70* | 0.43 | 74%* | 40%*
CCc1ccc(-c2cc(C)no2)cc1S(=O)(=O)N1CCN(c2cccc(C)c2C)CC1 | i | i | 0 | -10 | i | i | x | x | x | x
CN1c2ccccc2C(C)(C)C12C=Cc1cc(O)ccc1O2 (stereo unspecified) | i | 9* | -3 | -22 | i | i | 132* | 0.36* | 128%* | 168%*
Cc1cc(Cl)ccc1NC(=S)NCCc1ccc(Cl)cc1 | i | 14* | -3.8 | -5 | i | i | 70* | 0.47 | 79%* | 103%*
Cc1ccc(NC(=O)COc2cccc(C)c2C)cc1S(=O)(=O)N1CCCCCC1 | i | 6* | 0.64 | -14 | i | i | 85* | 0.43 | 119%* | 134%*
O=C(NCc1ccccc1)N(Cc1cc2cc3c(cc2[nH]c1=O)OCCO3)CC1CCCO1 (stereo unspecified) | i | i | -2.1 | -12 | i | i | x | x | x | x
CN1C(=O)N(C)C2(c3ccccc3)NNC(N)=NC12c1ccccc1 (stereo unspecified) | i | i | -1.1 | -11 | i | i | x | x | x | x
Cn1cc(CNCc2ccc(OC(F)(F)F)cc2)c(-c2ccc3c(c2)OCCO3)n1 | i | 10* | 0.14 | -20 | i | i | 124* | 0.49 | 112%* | 60%* | KCNQ1 ephys val=i
Cc1ccc(C(=O)Nc2nc(=O)n(C(=O)CC(C)C)s2)cc1 | i | 6* | 0.04 | 2 | i | i | 34* | 0.61 | i | i
CCOC(=O)C1CCCN(C2CC(=O)N(c3cccc(C)c3)C2=O)C1 (stereo unspecified) | i | i | -0.04 | -10 | i | i | x | x | x | x
CC(C)c1cc(C(N)=O)c(NC(=O)c2cccc(COc3ccc(Cl)cc3)c2)s1 | i | i | 0.7 | -9 | i | i | x | x | x | x
Cc1ccc(NC(=O)CSc2ncnc3ccccc23)cc1S(=O)(=O)N1CCCCCC1 | i | 6* | 1.4 | -13 | i | i | 118* | 0.4 | 127%* | 106%* | KCNQ1 ephys val=i
CCC(c1nnnn1CCc1ccccc1)N(Cc1ccco1)Cc1cc2cc(C)cc(C)c2[nH]c1=O (stereo unspecified) | i | i | -0.34 | -7 | i | i | x | x | x | x
c1ccc2c(N3CCCCC3)nc(N3CCCC3)nc2c1 | i | 9* | -1.6 | -21 | i | i | 36* | 0.51 | i | i
O=S(=O)(c1ccccc1)c1cnc(-c2cccnc2)nc1-c1ccccc1 | i | i | 0.25 | -3 | i | i | x | x | x | x
COC(=O)c1cc(NC(=S)Nc2cc(Cl)cc(Cl)c2)cc(C(=O)OC)c1 | i | 8* | -0.15 | -11 | i | i | 66* | 0.42 | 59%* | i
CCc1ccc(N(CC(=O)Nc2nc3ccc(C)cc3s2)S(=O)(=O)c2c(C)noc2C)cc1 | i | 9* | 0.03 | -5 | i | i | 71* | 0.42 | 73%* | 138%*
SMILES | KCNQ1 act | KCNQ1 block | Kir21 inh | hERG rescue | KCNK9 block | KCNK3 block | KCNQ1 inh valid | CHO KCNQ1 ctr | KCNQ2 inh | KCNQ1 KCNE1 spec | others
O=C(Nc1ccccc1N1CCCCC1)C1CCN(S(=O)(=O)c2ccccc2C(F)(F)F)CC1 | i | 11* | 0.25 | -13 | i | i | 64* | 0.42 | 101%* | 82%*
CCOC(=O)C1(Cc2cccc(Cl)c2)CCCN(C(=O)c2cc(C)n(C)n2)C1 (stereo unspecified) | i | i | 0.13 | -6 | i | i | x | x | x | x
COc1ccc(-c2csc(NC(=O)CSc3nc(SC)ns3)n2)cc1 | i | 9* | -1.3 | -19 | i | i | 114* | 0.43 | 66%* | 116%* | KCNQ1 ephys val=i
Cc1ccc(Cl)cc1N1CCN(Cc2nnnn2Cc2ccco2)CC1 | i | i | -1.5 | -4 | i | i | x | x | x | x
CCCc1cc(C(=O)Nc2ccc(C(=O)c3ccc(F)cc3)cc2)n(C)n1 | i | 6* | 1 | -3 | i | -12* | + | 0.39 | 137%* | +
CCOC(=O)/C(=C\C=C\c1ccccc1)NC(=O)c1ccccc1 | i | i | -0.71 | -8 | i | i | x | x | x | x
Cc1ccc(C(=O)NCC(=O)NCCSc2ccc(Br)cc2)cc1 | i | i | -0.71 | -13 | i | i | x | x | x | x
C=CCNc1sc(C(=O)c2ccccc2)c(N)c1-c1nc2ccccc2s1 | i | 7* | 0.77 | -6 | i | i | 57* | 0.44 | 73%* | 84%*
CCCCCOc1ccc(Br)cc1CSC(=N)N | i | 9* | -12* | -27 | i | i | 125* | 0.37* | 86%* | 94%*
